Results taken from ChEMBL document CHEMBL3751708, “Structure guided design of potential inhibitors of human calcium-calmodulin dependent protein kinase IV containing pyrimidine scaffold” (Bioorg Med Chem Lett, 2016).

Legend:
[1] = Cytotoxicity against human HuH7 cells after 48 hrs by MTT assay; type: functional, cell-based; conditions: Huh-7, 48 h
How it was run: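 Exponentially growing HuH7 hepatoma cells at 7000 per well, triplicates, dosed the next day with inhibitors at 5-150 μM for 48 h; curcumin served as positive control. MTT was then added in fresh DMEM for 4-5 h at 37 °C, and formazan was dissolved in DMSO and read at 570 nm. IC50 was derived from percent viability; three independent experiments, mean ± S.D.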

HEK293 [2] = assay: Cytotoxicity against human HEK293 cells after 48 hrs by MTT assay; type: cell-based; conditions: HEK293, 48 h
[3] = target: T1, Calcium/calmodulin-dependent protein kinase type IV (Homo sapiens) (UniProt Q16566); assay: Binding affinity to human CAMK4 at pH 7.4 by fluorescence emission spectra analysis
T1 sequence (whole entry): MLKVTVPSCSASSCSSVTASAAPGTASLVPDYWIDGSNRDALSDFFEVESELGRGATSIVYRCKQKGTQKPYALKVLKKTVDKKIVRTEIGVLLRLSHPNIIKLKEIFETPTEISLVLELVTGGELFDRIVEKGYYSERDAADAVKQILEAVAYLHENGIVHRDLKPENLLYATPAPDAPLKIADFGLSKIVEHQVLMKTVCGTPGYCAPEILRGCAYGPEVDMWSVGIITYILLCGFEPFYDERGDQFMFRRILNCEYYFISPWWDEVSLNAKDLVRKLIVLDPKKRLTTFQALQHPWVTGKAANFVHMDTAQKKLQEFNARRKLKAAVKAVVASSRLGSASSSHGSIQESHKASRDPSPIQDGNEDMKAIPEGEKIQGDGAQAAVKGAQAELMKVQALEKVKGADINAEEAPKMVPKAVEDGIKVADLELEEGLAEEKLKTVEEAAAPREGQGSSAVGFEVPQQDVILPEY
How it was run: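 Recombinant CAMKIV kinase domain at 4 μM in 50 mM phosphate pH 7.4 with 150 mM NaCl, 25 °C. Titrated from a 1.0 mM ligand stock up to 132 μM final. Ligands were diluted from DMSO stock and dialyzed in buffer beforehand. Excitation at 280 nm, tryptophan emission read over 300-400 nm. Ka and n taken from a modified Stern–Volmer plot; three measurements.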

HEK293 [4] = assay: Cytotoxicity against human HEK293 cells up to 25 uM after 48 hrs by MTT assay; type: cell-based; conditions: hek293, 48 h
How it was run: (§1)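 HEK293 cells at 7000 per well, triplicates, treated the next day with inhibitors at 5-150 μM for 48 h. MTT was then added to fresh DMEM for 4-5 h at 37 °C. Formazan was dissolved in DMSO and read at 570 nm. Viability given as percent of untreated control.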

HEK293 [5] = assay: Cytotoxicity against human HEK293 cells up to 50 uM after 48 hrs by MTT assay; type: cell-based; conditions: hek293, 48 h; how it was run: as §1

Kapp [3] | SMILES | IC50 [1] | IC50 (HEK293 [2]) | Activity (HEK293 [4]) | Activity (HEK293 [5])
– | COc1cc(/C=C/C(=O)CC(=O)/C=C/c2ccc(O)c(OC)c2)ccc1O [CURCUMIN] | 48 µM | > 400 µM | – | –
4.6 ×10⁵ /M | N#Cc1cccnc1N1CCN(c2cc(Oc3cccc4cccnc34)ncn2)CC1 | 104 µM | > 400 µM | Non-toxic | –
1.6 ×10⁵ /M | Nc1cccc(Oc2cc(Oc3cccc4cccnc34)ncn2)c1 | 116 µM | 400 µM | Non-toxic | –
2.2 ×10⁸ /M | COc1ccc(Nc2cc(N3CCNCC3)ncn2)cc1 | 46 µM | > 400 µM | – | Non-toxic
